pIC50, pKi: −log10 of the molar value.
Key:
Escherichia coli [1] = experiment: Inhibition of Escherichia coli OGDHc E1 subunit assessed as DCPIP reduction at 250 uM preincubated for 60 mins followed by […] addition using 125 uM ThDP as substrate by microplate reader analysis
Aerococcus viridans [2] = experiment: Inhibition of Aerococcus viridans pyruvate oxidase at 250 uM preincubated for 30 mins followed by pyruvate addition using 50 uM ThDP as substrate by microplate reader analysis
How it was run: (§1)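 Single-point preliminary screen with compound at 250 μM and ThDP at 50 μM. Values are means of three technical replicates.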

Aerococcus viridans [3] = experiment: Inhibition of Aerococcus viridans pyruvate oxidase at 250 uM preincubated for 30 mins followed by pyruvate addition using 125 uM ThDP as substrate by microplate reader analysis
Escherichia coli [4] = experiment: Inhibition of Escherichia coli OGDHc E1 subunit assessed as DCPIP reduction at 250 uM preincubated for 60 mins followed by […] addition using 50 uM ThDP as substrate by microplate reader analysis; how it was run: as §1
[5] = biological target: T1, Pyruvate dehydrogenase E1 component subunit alpha, somatic form, mitochondrial (Sus scrofa, UniProt P29804); experiment: Inhibition of porcine PDHc E1-subunit assessed as DCPIP reduction preincubated for 30 mins followed by pyruvate addition using 10 uM ThDP as substrate by microplate reader analysis
T1 sequence (P29804 whole entry): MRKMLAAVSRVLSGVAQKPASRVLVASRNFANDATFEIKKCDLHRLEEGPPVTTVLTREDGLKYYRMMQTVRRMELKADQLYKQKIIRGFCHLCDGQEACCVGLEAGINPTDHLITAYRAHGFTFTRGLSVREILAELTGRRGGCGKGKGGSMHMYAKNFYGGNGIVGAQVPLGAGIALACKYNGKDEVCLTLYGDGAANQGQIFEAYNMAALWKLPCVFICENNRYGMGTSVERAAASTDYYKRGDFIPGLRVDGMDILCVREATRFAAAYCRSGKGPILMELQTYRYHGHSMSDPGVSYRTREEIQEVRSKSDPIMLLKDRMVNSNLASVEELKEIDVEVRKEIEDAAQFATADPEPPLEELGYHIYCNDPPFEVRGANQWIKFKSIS

[6] = biological target: T1, Pyruvate dehydrogenase E1 component subunit alpha, somatic form, mitochondrial; experiment: Inhibition of porcine PDHc E1-subunit assessed as inhibition constant preincubated for 30 mins followed by pyruvate addition using 10 uM ThDP as substrate by microplate reader analysis
Plasmodium falciparum [7] = experiment: Antiplasmodial activity against chloroquine-sensitive Plasmodium falciparum 3D7 infected in human erythrocyte assessed as inhibition of parasite proliferation in thiamine free medium by SYBR-Safe assay; format: functional, organism-based; settings: 3D7, Erythrocyte
How it was run: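 3D7 parasites in human erythrocytes cultured in thiamine-free medium with a range of compound concentrations. […] Means come from three independent experiments, each run in three technical replicates.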

Plasmodium falciparum [8] = experiment: Antiplasmodial activity against Plasmodium falciparum 3D7 infected in human erythrocyte assessed as intraerythrocytic growth inhibition in thiamine-free medium by [3H]-hypoxanthine incorporation assay; format: functional, organism-based; settings: 3D7, Erythrocyte
Plasmodium falciparum [9] = experiment: Antiplasmodial activity against chloroquine-sensitive Plasmodium falciparum 3D7 infected in human erythrocyte assessed as inhibition of parasite proliferation in presence of 297uM thiamine by SYBR-Safe assay; format: functional, organism-based; settings: 3D7, Erythrocyte
How it was run: (§2)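 P. falciparum 3D7-infected erythrocytes were exposed to compound in culture medium with added thiamine, 2.97 μM or 297 μM. Proliferation was read as parasite DNA by SYBR-Safe assay.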

Plasmodium falciparum [10] = experiment: Antiplasmodial activity against chloroquine-sensitive Plasmodium falciparum 3D7 infected in human erythrocyte assessed as inhibition of parasite proliferation in presence of 2.97uM thiamine by SYBR-Safe assay; format: functional, organism-based; settings: 3D7, Erythrocyte; how it was run: as §2
Plasmodium falciparum [11] = experiment: Antiplasmodial activity against Plasmodium falciparum 3D7 infected in human erythrocyte assessed as intraerythrocytic growth inhibition in presence thiamine-rich medium by [3H]-hypoxanthine incorporation assay; format: functional, organism-based; settings: 3D7, Erythrocyte

inhibition (Escherichia coli [1])	inhibition (Aerococcus viridans [2])	inhibition (Aerococcus viridans [3])	inhibition (Escherichia coli [4])	SMILES	further results
< 20%	< 20%	< 20%	–	COc1ccc(-c2cn(CCc3cn(Cc4cnc(C)nc4N)nn3)nn2)cc1	–
< 20%	< 20%	< 20%	< 20%	Cc1ncc(Cn2cc(CCCn3cc(-c4ccccc4)nn3)nn2)c(N)n1	–
< 20%	< 20%	< 20%	< 20%	Cc1ncc(Cn2cc(CCCCn3cc(-c4ccc(F)cc4)nn3)nn2)c(N)n1	–
< 20%	< 20%	< 20%	–	Cc1ncc(Cn2cc(CCn3cc(-c4ccc(F)cc4)nn3)nn2)c(N)n1	–
< 20%	< 20%	< 20%	< 20%	COc1ccc(-c2cn(CCCCc3cn(Cc4cnc(C)nc4N)nn3)nn2)cc1	pIC50 [5]: 5.22
< 20%	< 20%	< 20%	< 20%	Cc1ncc(Cn2cc(CCCn3cc(-c4ccc(F)cc4)nn3)nn2)c(N)n1	–
< 20%	< 20%	< 20%	< 20%	COc1ccc(-c2cn(CCCc3cn(Cc4cnc(C)nc4N)nn3)nn2)cc1	–

The remaining lines, values behind:

SMILES	inhibition (Escherichia coli [1])	inhibition (Aerococcus viridans [2])	inhibition (Aerococcus viridans [3])	inhibition (Escherichia coli [4])	further results
Cc1ncc(Cn2cc(CCCC(=O)NO)nn2)c(N)n1	–	–	–	–	pIC50 [5]: 5.05; pKi [6]: 7.35
Cc1ncc(Cn2cc(CCCCn3cc(-c4ccccc4)nn3)nn2)c(N)n1	< 20%	< 20%	< 20%	< 20%	–
Cc1ncc(Cn2cc(CCn3cc(-c4ccccc4)nn3)nn2)c(N)n1	< 20%	–	< 20%	–	–
Cc1ncc(Cn2cc(CCCCC(=O)NO)nn2)c(N)n1	–	–	–	–	pIC50 [5]: 5.10; pIC50 (Plasmodium falciparum [7]): 5.52; pKi [6]: 7.40
Cc1ncc(C[n+]2csc(CCO)c2C)c(O)n1	–	–	–	–	pIC50 (Plasmodium falciparum [7]): 4.96; pIC50 (Plasmodium falciparum [8]): 4.96; pIC50 (Plasmodium falciparum [9]): 2.26; pIC50 (Plasmodium falciparum [10]): 2.28; pIC50 (Plasmodium falciparum [11]): 5.28

Reference: ChEMBL document CHEMBL5257137, “Inhibition of Thiamine Diphosphate-Dependent Enzymes by Triazole-Based Thiamine Analogues” (ACS Med Chem Lett, 2023)
